# From ChEMBL document CHEMBL3232844, “Synthesis and structure activity relationships of schweinfurthin indoles” (2014)
# How the values were obtained:
# Format in all cases: functional
# [1] = tested on: HOP-92; assay: Cytotoxicity against human HOP92 cells; details: for CC50: read-out: pLC50 (the source's name) (converted); for TGI: read-out: pTGI (converted)
# How it was run: (§1)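 Tested in a 60-cell-line human tumor panel screen; the read-out is growth inhibition, reported as GI50 for each cell line.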
# [2] = tested on: Malme-3M; assay: Cytotoxicity against human MALME-3M cells; how it was run: as §1
# [3] = tested on: SW-620; assay: Cytotoxicity against human SW620 cells; details: for CC50: read-out: pLC50 (the source's name) (converted)
# How it was run: (§2)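 Cell line run as part of the 60-cell-line screening panel; growth inhibition was reported as a GI50 for each line.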
# [4] = tested on: RPMI-8226; assay: Cytotoxicity against human RPMI8226 cells; how it was run: as §1
# [5] = Cytotoxicity against human UACC257 cells; details: for GI50: UACC-257; for CC50: UACC-257, read-out: pLC50 (the source's name) (converted); for TGI: UACC-257, read-out: pTGI (converted); how it was run: as §2
# [6] = tested on: NCI-H522; assay: Cytotoxicity against human NCI-H522 cells; how it was run: as §1
# [7] = tested on: SF-295; assay: Cytotoxicity against human SF295 cells; details: for TGI: read-out: pTGI (converted); how it was run: as §1
# [8] = tested on: TK-10; assay: Cytotoxicity against human TK10 cells; details: for TGI: read-out: pTGI (converted); how it was run: as §2
# [9] = Cytotoxicity against human EKVX cells; details: for CC50: read-out: pLC50 (the source's name) (converted); for TGI: read-out: pTGI (converted); how it was run: as §1
# [10] = tested on: SN12C; assay: Cytotoxicity against human SN12C cells; details: for TGI: read-out: pTGI (converted); how it was run: as §1
# [11] = tested on: U-251; assay: Cytotoxicity against human U251 cells; details: for CC50: read-out: pLC50 (the source's name) (converted); for TGI: read-out: pTGI (converted); how it was run: as §2
# [12] = Cytotoxicity against human Hs578T cells; details: Hs-578T; for TGI: read-out: pTGI (converted); how it was run: as §1
# [13] = tested on: SK-MEL-28; assay: Cytotoxicity against human SK-MEL-28 cells; details: for CC50: read-out: pLC50 (the source's name) (converted); for TGI: read-out: pTGI (converted); how it was run: as §1
# [14] = tested on: HT-29; assay: Cytotoxicity against human HT-29 cells; details: for CC50: read-out: pLC50 (the source's name) (converted); for TGI: read-out: pTGI (converted); how it was run: as §1
# [15] = Cytotoxicity against human OVCAR3 cells; details: for GI50: OVCAR-3; for CC50: OVCAR-3, read-out: pLC50 (the source's name) (converted); for TGI: OVCAR-3, read-out: pTGI (converted); how it was run: as §1
# [16] = tested on: SR; assay: Cytotoxicity against human SR cells; details: for CC50: read-out: pLC50 (the source's name) (converted); for TGI: read-out: pTGI (converted); how it was run: as §2
# [17] = tested on: RXF 393; assay: Cytotoxicity against human RXF393 cells; details: for TGI: read-out: pTGI (converted); how it was run: as §1
# [18] = read-out: pLC50 (the source's name) (converted)
smiles,measurement,setting,value
COc1cc(/C=C/c2cc(O)c3ccn(C)c3c2)cc2c1O[C@]1(C)CC[C@@H](O)C(C)(C)[C@H]1C2,GI50,[1],525 nM
same,CC50,[1],> 100 µM
same,TGI,[1],5.62 µM
same,GI50,[2],309 nM
same,CC50,[2]; [18],> 100 µM
same,TGI,[2]; read-out: pTGI (converted),49 µM
same,GI50,[3],1020 nM
same,CC50,[3],> 100 µM
same,TGI,[3]; read-out: pTGI (converted),3.24 µM
same,GI50,[4],70.8 nM
same,CC50,[4]; [18],> 100 µM
same,TGI,[4]; read-out: pTGI (converted),1620 nM
same,GI50,[5],1740 nM
same,CC50,[5],> 100 µM
same,TGI,[5],8.13 µM
same,GI50,[6],1.45 µM
same,CC50,[6]; [18],> 100 µM
same,TGI,[6]; read-out: pTGI (converted),4.37 µM
same,GI50,[7]; read-out: GI50,760 nM
same,GI50,[7]; read-out: pGI50 (converted),759 nM
same,TGI,[7],2750 nM
same,GI50,[8],3.72 µM
same,LC50,[8],> 100 µM
same,TGI,[8],64.6 µM
same,GI50,[9],4.27 µM
same,CC50,[9],> 100 µM
same,TGI,[9],85.1 µM
same,GI50,[10],6.92 µM
same,LC50,[10],> 100 µM
same,TGI,[10],91.2 µM
same,GI50,[11],417 nM
same,CC50,[11],> 100 µM
same,TGI,[11],63.1 µM
same,GI50,[12],141 nM
same,LC50,[12],> 100 µM
same,TGI,[12],20.4 µM
same,GI50,[13],832 nM
same,CC50,[13],> 100 µM
same,TGI,[13],16.2 µM
same,GI50,[14],1.86 µM
same,CC50,[14],63.1 µM
same,TGI,[14],7.41 µM
same,GI50,[15],4.79 µM
same,CC50,[15],> 100 µM
same,TGI,[15],42.7 µM
same,GI50,[16],468 nM
same,CC50,[16],> 100 µM
same,TGI,[16],> 100 µM
same,GI50,[17],30.2 nM
same,LC50,[17],8.71 µM
same,TGI,[17],120 nM
COc1cc(/C=C/c2cc(O)c3c(c2)C[C@@H]2C(C)(C)[C@H](O)CC[C@@]2(C)O3)cc2c1ccn2C,GI50,[1],955 nM
same,CC50,[1],89.1 µM
same,TGI,[1],12.6 µM
same,CC50,[3],18.6 µM
same,GI50,[5],38.9 nM
same,CC50,[5],64.6 µM
same,TGI,[5],25.1 µM
same,GI50,[6],5.89 µM
same,GI50,[7]; read-out: GI50,< 12 nM
same,GI50,[7]; read-out: pGI50 (converted),20.9 nM
same,CC50,[7]; [18],1950 nM
same,TGI,[7],43.6 nM
same,GI50,[8],9.77 µM
same,LC50,[8],63.1 µM
same,TGI,[8],25.1 µM
same,GI50,[9],4.07 µM
same,CC50,[9],64.6 µM
same,TGI,[9],22.9 µM
same,GI50,[10],10.5 µM
same,LC50,[10],52.5 µM
same,TGI,[10],23.4 µM
same,GI50,[11],141 nM
same,CC50,[11],43.7 µM
same,TGI,[11],15.5 µM
same,GI50,[12],22.9 nM
same,LC50,[12],89.1 µM
same,TGI,[12],3.55 µM
same,GI50,[13],145 nM
same,CC50,[13],45.7 µM
same,TGI,[13],17.4 µM
same,GI50,[14],6.03 µM
same,CC50,[14],41.7 µM
same,TGI,[14],15.1 µM
same,GI50,[15],10.2 µM
same,CC50,[15],53.7 µM
same,TGI,[15],24 µM
same,GI50,[16],75.9 nM
same,CC50,[16],89.1 µM
same,TGI,[16],39.8 µM
same,GI50,[17],8.91 nM
same,LC50,[17],27.5 µM
same,TGI,[17],1580 nM
